# Results as given in ChEMBL document CHEMBL2040768, “Synthesis, antimicrobial and cytotoxic activities of sulfone linked bis heterocycles” (Eur J Med Chem, 2012).
# Calls of active or inactive are those of the source. The rule behind the calls is not given here.
# Assays:
# Staphylococcus aureus [1] = experiment: Antibacterial activity against Staphylococcus aureus at 50 ug/ml after 24 hrs by agar well diffusion method; assay type: functional; conditions: read-out: DIZ
# Summary of the method: (§1)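 Agar well diffusion. Nutrient plates swabbed with 24 h broth culture of the bacterium; 6 mm wells bored and loaded with DMSO solutions of compound (wells at 50 and 100 per well). Chloramphenicol positive control, DMSO negative control. Plates held 37 °C, 24 h; inhibition zone diameter (mm) measured, mean of duplicates.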
# Staphylococcus aureus [2] = experiment: Antibacterial activity against Staphylococcus aureus at 100 ug/ml after 24 hrs by agar well diffusion method; assay type: functional; conditions: read-out: DIZ; summary of the method: as §1
# Bacillus subtilis [3] = experiment: Antibacterial activity against Bacillus subtilis at 50 ug/ml after 24 hrs by agar well diffusion method; assay type: functional; conditions: read-out: DIZ; summary of the method: as §1
# Bacillus subtilis [4] = experiment: Antibacterial activity against Bacillus subtilis at 100 ug/ml after 24 hrs by agar well diffusion method; assay type: functional; conditions: read-out: DIZ; summary of the method: as §1
# Pseudomonas aeruginosa [5] = experiment: Antibacterial activity against Pseudomonas aeruginosa at 50 ug/ml after 24 hrs by agar well diffusion method; assay type: functional; conditions: read-out: DIZ; summary of the method: as §1
# Pseudomonas aeruginosa [6] = experiment: Antibacterial activity against Pseudomonas aeruginosa at 100 ug/ml after 24 hrs by agar well diffusion method; assay type: functional; conditions: read-out: DIZ; summary of the method: as §1
# Klebsiella pneumoniae [7] = experiment: Antibacterial activity against Klebsiella pneumoniae at 50 ug/ml after 24 hrs by agar well diffusion method; assay type: functional; conditions: read-out: DIZ; summary of the method: as §1
# Klebsiella pneumoniae [8] = experiment: Antibacterial activity against Klebsiella pneumoniae at 100 ug/ml after 24 hrs by agar well diffusion method; assay type: functional; conditions: read-out: DIZ; summary of the method: as §1
# Aspergillus niger [9] = experiment: Antifungal activity against Aspergillus niger at 50 ug/ml after 48 hrs by agar well diffusion method; assay type: functional; conditions: read-out: DIZ
# Summary of the method: (§2)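 Fungal agar well diffusion. Plates swabbed with fungal culture, 6 mm wells filled with DMSO solutions of compound (50 and 100 per well). Ketoconazole positive and DMSO negative controls. Plates incubated 28 °C for 48 h; zone of inhibition diameter (mm) read, average of duplicates.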
# Aspergillus niger [10] = experiment: Antifungal activity against Aspergillus niger at 100 ug/ml after 48 hrs by agar well diffusion method; assay type: functional; conditions: read-out: DIZ; summary of the method: as §2
# Penicillium chrysogenum [11] = experiment: Antifungal activity against Penicillium chrysogenum at 50 ug/ml after 48 hrs by agar well diffusion method; assay type: functional; conditions: read-out: DIZ; summary of the method: as §2
# Penicillium chrysogenum [12] = experiment: Antifungal activity against Penicillium chrysogenum at 100 ug/ml after 48 hrs by agar well diffusion method; assay type: functional; conditions: read-out: DIZ; summary of the method: as §2
# Staphylococcus aureus [13] = experiment: Antibacterial activity against Staphylococcus aureus after 24 hrs by broth dilution method; assay type: functional
# Summary of the method: (§3)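 Broth dilution MIC. Test samples in DMSO added at increasing concentrations to tubes of nutrient broth cultures, incubated 37 °C for 24 h. Visible turbidity scored against NB control; solvent and no-sample controls included. MIC = lowest concentration preventing visible growth.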
# Bacillus subtilis [14] = experiment: Antibacterial activity against Bacillus subtilis after 24 hrs by broth dilution method; assay type: functional; summary of the method: as §3
# Pseudomonas aeruginosa [15] = experiment: Antibacterial activity against Pseudomonas aeruginosa after 24 hrs by broth dilution method; assay type: functional; summary of the method: as §3
# Klebsiella pneumoniae [16] = experiment: Antibacterial activity against Klebsiella pneumoniae after 24 hrs by broth dilution method; assay type: functional; summary of the method: as §3
# Aspergillus niger [17] = experiment: Antifungal activity against Aspergillus niger after 48 hrs by broth dilution method; assay type: functional
# Summary of the method: (§4)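 Fungal MIC by broth dilution. Compounds dissolved in DMSO, added at rising concentrations to fungal culture tubes, incubated 28 °C for 48 h. Tubes read for visible turbidity alongside a solvent control; lowest concentration with no visible growth taken as MIC.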
# Penicillium chrysogenum [18] = experiment: Antifungal activity against Penicillium chrysogenum after 48 hrs by broth dilution method; assay type: functional; summary of the method: as §4
# Staphylococcus aureus [19] = experiment: Bactericidal activity against Staphylococcus aureus after 24 hrs by broth dilution method; assay type: functional
# Bacillus subtilis [20] = experiment: Bactericidal activity against Bacillus subtilis after 24 hrs by broth dilution method; assay type: functional
# Pseudomonas aeruginosa [21] = experiment: Bactericidal activity against Pseudomonas aeruginosa after 24 hrs by broth dilution method; assay type: functional
# Klebsiella pneumoniae [22] = experiment: Bactericidal activity against Klebsiella pneumoniae after 24 hrs by broth dilution method; assay type: functional
# Aspergillus niger [23] = experiment: Fungicidal activity against Aspergillus niger after 48 hrs by broth dilution method; assay type: functional
# Penicillium chrysogenum [24] = experiment: Fungicidal activity against Penicillium chrysogenum after 48 hrs by broth dilution method; assay type: functional
# A549 = experiment: Cytotoxicity against human A549 cells up to 0.2 mM after 72 hrs by MTT assay
MIC (Staphylococcus aureus [13]) [µg/mL],MIC (Bacillus subtilis [14]) [µg/mL],MIC (Pseudomonas aeruginosa [15]) [µg/mL],MIC (Klebsiella pneumoniae [16]) [µg/mL],MIC (Aspergillus niger [17]) [µg/mL],MIC (Penicillium chrysogenum [18]) [µg/mL],SMILES,zone of inhibition at 50 µg/mL (Staphylococcus aureus [1]) [mm],zone of inhibition at 100 µg/mL (Staphylococcus aureus [2]) [mm],zone of inhibition at 50 µg/mL (Bacillus subtilis [3]) [mm],zone of inhibition at 100 µg/mL (Bacillus subtilis [4]) [mm],zone of inhibition at 50 µg/mL (Pseudomonas aeruginosa [5]) [mm],zone of inhibition at 100 µg/mL (Pseudomonas aeruginosa [6]) [mm],zone of inhibition at 50 µg/mL (Klebsiella pneumoniae [7]) [mm],zone of inhibition at 100 µg/mL (Klebsiella pneumoniae [8]) [mm],zone of inhibition at 50 µg/mL (Aspergillus niger [9]) [mm],zone of inhibition at 100 µg/mL (Aspergillus niger [10]) [mm],zone of inhibition at 50 µg/mL (Penicillium chrysogenum [11]) [mm],zone of inhibition at 100 µg/mL (Penicillium chrysogenum [12]) [mm],MBC (Staphylococcus aureus [19]) [µg/mL],MBC (Bacillus subtilis [20]) [µg/mL],also measured
50,25,50,100,25,50,Nn1c(CS(=O)(=O)Nc2ccc(Cl)cc2)nnc1CS(=O)(=O)c1c[nH]cc1S(=O)(=O)c1ccc(Cl)cc1,30,33,29,33,25,28,34,36,32,34,33,36,200,100,MBC (Pseudomonas aeruginosa [21]): > 200 µg/mL; MBC (Klebsiella pneumoniae [22]): > 200 µg/mL; MFC (Aspergillus niger [23]): 100 µg/mL; MFC (Penicillium chrysogenum [24]): > 200 µg/mL; Activity (A549): inactive
50,12.5,25,50,12.5,25,Nn1c(CS(=O)(=O)Nc2ccc(Cl)cc2)nnc1CS(=O)(=O)c1c[nH]nc1S(=O)(=O)c1ccc(Cl)cc1,31,34,33,35,30,32,37,39,30,34,33,37,200,50,MBC (Pseudomonas aeruginosa [21]): 100 µg/mL; MBC (Klebsiella pneumoniae [22]): 200 µg/mL; MFC (Aspergillus niger [23]): 50 µg/mL; MFC (Penicillium chrysogenum [24]): 100 µg/mL; Activity (A549): inactive

SMILES,MIC (Staphylococcus aureus [13]) [µg/mL],MIC (Bacillus subtilis [14]) [µg/mL],MIC (Pseudomonas aeruginosa [15]) [µg/mL],MIC (Klebsiella pneumoniae [16]) [µg/mL],MIC (Aspergillus niger [17]) [µg/mL],MIC (Penicillium chrysogenum [18]) [µg/mL],zone of inhibition at 50 µg/mL (Staphylococcus aureus [1]) [mm],zone of inhibition at 100 µg/mL (Staphylococcus aureus [2]) [mm],zone of inhibition at 50 µg/mL (Bacillus subtilis [3]) [mm],zone of inhibition at 100 µg/mL (Bacillus subtilis [4]) [mm],zone of inhibition at 50 µg/mL (Pseudomonas aeruginosa [5]) [mm],zone of inhibition at 100 µg/mL (Pseudomonas aeruginosa [6]) [mm],zone of inhibition at 50 µg/mL (Klebsiella pneumoniae [7]) [mm],zone of inhibition at 100 µg/mL (Klebsiella pneumoniae [8]) [mm],zone of inhibition at 50 µg/mL (Aspergillus niger [9]) [mm],zone of inhibition at 100 µg/mL (Aspergillus niger [10]) [mm],zone of inhibition at 50 µg/mL (Penicillium chrysogenum [11]) [mm],zone of inhibition at 100 µg/mL (Penicillium chrysogenum [12]) [mm],MBC (Staphylococcus aureus [19]) [µg/mL],MBC (Bacillus subtilis [20]) [µg/mL],also measured
O=C(N[C@H](CO)[C@H](O)c1ccc([N+](=O)[O-])cc1)C(Cl)Cl [CHLORAMPHENICOL],6.25,6.25,6.25,12.5,,,33,35,34,38,27,30,40,42,,,,,,,
CC(=O)N1CCN(c2ccc(OCC3COC(Cn4ccnc4)(c4ccc(Cl)cc4Cl)O3)cc2)CC1 (stereo not drawn) [KETOCONAZOLE],,,,,6.25,12.5,,,,,,,,,33,36,36,38,,,
